From ChEMBL document CHEMBL3997773, “Synthesis of C-4-Substituted Steviol Derivatives and Their Inhibitory Effects against Hepatitis B Virus” (J Nat Prod, 2016) come the findings set out here.

As a reminder, the IC50 is the concentration at which inhibition is half-maximal.

The source made the active and inactive calls. No cut-off for these calls is given here.

Assay [1] is described as follows: Antiviral activity against Hepatitis B virus subtype adw2 infected in human HuH7 cells assessed as effect on HBx level at 2.5 ug/ml after 2 days by immunoblot method relative to control. It counts as functional. In outline: (§1)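 Huh7 cells were transfected with pHBV1.2 (1.2-fold HBV adw2 genome) for 2 days, then exposed to 2.5, 5 or 10 μg/mL for another 2 days. Whole-cell protein was extracted with protease inhibitors. SHBs, HBcAg and HBx were detected by immunoblot, with α-tubulin for comparison.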
In general terms: In western blotting, separated proteins are transferred to a membrane and probed.

Assay [2] concerns Hepatitis B virus subtype adw2. Put plainly: Antiviral activity against Hepatitis B virus subtype adw2 infected in human HuH7 cells assessed as inhibition of viral DNA replication at 10 ug/ml cotreated with MAPK activator anisomycin after 2 days by RT-PCR method. It counts as functional, cell-based. In outline:
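Huh7 cells were cotransfected with pHBV1.2 and, where stated, 0.5 or 2.5 μg pCMV-p65 (or empty vector) for 2 days, then treated at 10 μg/mL for 2 days. In separate wells, HBV-expressing cells received 10 μg/mL with or without anisomycin (10 μM) for 2 days. Secreted viral particles were kit-isolated and HBV DNA was measured by real-time PCR, n = 3.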

Assay [3] concerns Huh-7. Description: Decrease in NF-kB p65 protein expression in human HuH7 cells transfected with pHBV1.2 at 10 ug/ml after 2 days by immunoblot method relative to control. It counts as functional. In outline:
(§2)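 Huh7 cells were transfected with pHBV1.2 for 2 days, then treated at 2.5, 5 or 10 μg/mL for another 2 days. Whole-cell protein was extracted with protease inhibitors. NF-κB p65/p50, phospho-p65, IKKα/β and IκBα/phospho-IκBα were detected by immunoblot. Blots are representative of three experiments.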

Assay [4] has as its system Huh-7. Description: Decrease in SAPK/JNK protein expression in human HuH7 cells transfected with pHBV1.2 at 2.5 to 10 ug/ml after 2 days by immunoblot method.
For assay [5], the system named is Huh-7. Description: Effect on IKKalpha protein expression in human HuH7 cells transfected with pHBV1.2 at 2.5 ug/ml after 2 days by immunoblot method relative to control. Type of assay: functional. In outline: (§3)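 HBV adw2 genome plasmid pHBV1.2 transfected into Huh7 for 2 days, then 2.5, 5 or 10 μg/mL for another 2 days. Whole-cell protein extracted with protease inhibitors, then SDS-PAGE immunoblot for NF-κB and MAPK pathway proteins. Blots are representative of three sets of experiments.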

A short description of assay [6]: Antiviral activity against Hepatitis B virus subtype adw2 infected in human HuH7 cells assessed as reduction in HBcAg level at 2.5 ug/ml after 2 days by immunoblot method relative to control. It counts as functional. In outline:
as §1

The species named for assay [7] is Homo sapiens. Put plainly: Decrease in SAPK/JNK phosphorylation in human HuH7 cells transfected with pHBV1.2 at 2.5 to 10 ug/ml after 2 days by immunoblot method.
Assay [8] relates to Huh-7. Put plainly: Effect on NF-kB p50 protein expression in human HuH7 cells transfected with pHBV1.2 at 2.5 ug/ml after 2 days by immunoblot method relative to control. Type of assay: functional. An outline of the steps: as §3
Assay [9] is described as follows: Antiviral activity against Hepatitis B virus subtype adw2 infected in human HepG2.2.15 cells assessed as inhibition of HBeAg secretion by EIA.
In assay [10] the test system is Huh-7. Put plainly: Decrease in IKKalpha protein expression in human HuH7 cells transfected with pHBV1.2 at 5 ug/ml after 2 days by immunoblot method relative to control. Type of assay: functional. In outline:
as §2

Assay [11] relates to Huh-7. Description: Decrease in NF-kB p65 protein expression in human HuH7 cells transfected with pHBV1.2 at 2.5 ug/ml after 2 days by immunoblot method relative to control. Type of assay: functional. An outline of the steps: as §2
For assay [12], the system named is Huh-7. Put plainly: Decrease in IKKalpha protein expression in human HuH7 cells transfected with pHBV1.2 at 10 ug/ml after 2 days by immunoblot method relative to control. It counts as functional. An outline of the steps:
as §2

Assay [13] concerns the target Transcription factor p65 (Homo sapiens) (UniProt Q04206). Description: Decrease in NF-kB p65 phosphorylation in human HuH7 cells transfected with pHBV1.2 at 10 ug/ml after 2 days by immunoblot method relative to control. Type of assay: cell-based. In outline: as §2
Assay [14] has as its system Hepatitis B virus subtype adw2. Description: Antiviral activity against Hepatitis B virus subtype adw2 infected in human HuH7 cells assessed as inhibition of HBeAg secretion after 3 days by EIA. Type of assay: functional, cell-based. In outline: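 HBV-expressing Huh7 cells were given 2.5, 5 or 10 μg/mL for 3 days. HBsAg and HBeAg in the conditioned medium were measured by enzyme immunoassay. Mean ± SD, n = 3, compared with untreated cells.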

Assay [15] is described as follows: Effect on ISRE (unknown origin) promoter activity expressed in human HuH7 cells cotransfected with pHBV1.2 at 10 ug/ml after 24 hrs by luciferase reporter gene assay. It counts as cell-based. An outline of the steps:
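Huh7 seeded in 24-well plates for 24 h. They were cotransfected with pHBV1.2 plus a luciferase reporter carrying the AP-2 (pAP2-Luc) or ISRE (pISRE-Luc) element, at 1 μg/well, and pRLSV40, in serum-free DMEM for 24 h. After a PBS wash, cells were placed in DMEM with 2% FBS and treated with 10 μg/mL. Luciferase was read from lysates; mean ± SD, n = 3.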
On the technique in general: A reporter such as luciferase makes a cellular process visible.

Assay [16] has as its target T1, NF-kappa-B inhibitor alpha (Homo sapiens) (UniProt P25963).
T1 sequence (whole entry): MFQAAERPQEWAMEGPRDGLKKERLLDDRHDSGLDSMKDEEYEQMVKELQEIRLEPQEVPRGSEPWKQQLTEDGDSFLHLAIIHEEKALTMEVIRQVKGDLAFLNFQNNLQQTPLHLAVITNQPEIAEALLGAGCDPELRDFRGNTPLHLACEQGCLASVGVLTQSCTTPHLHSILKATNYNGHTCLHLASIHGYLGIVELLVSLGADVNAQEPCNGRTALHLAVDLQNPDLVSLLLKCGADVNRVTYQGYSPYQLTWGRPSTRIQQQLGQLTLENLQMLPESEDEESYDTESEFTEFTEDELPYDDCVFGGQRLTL
Description: Decrease in IKBalpha phosphorylation in human HuH7 cells transfected with pHBV1.2 at 5 ug/ml after 2 days by immunoblot method relative to control. It counts as cell-based. In outline:
as §2

Assay [17] concerns the target T1, NF-kappa-B inhibitor alpha (Homo sapiens). Put plainly: Decrease in IKBalpha phosphorylation in human HuH7 cells transfected with pHBV1.2 at 2.5 ug/ml after 2 days by immunoblot method relative to control. Type of assay: cell-based. An outline of the steps:
as §2

The nature of assay [18]: Antiviral activity against Hepatitis B virus subtype adw2 infected in human HuH7 cells assessed as reduction in HBcAg level at 10 ug/ml after 2 days by immunoblot method relative to control. Type of assay: functional. An outline of the steps:
as §1

Transcription factor p65 (Homo sapiens), sequence (Q04206 whole entry): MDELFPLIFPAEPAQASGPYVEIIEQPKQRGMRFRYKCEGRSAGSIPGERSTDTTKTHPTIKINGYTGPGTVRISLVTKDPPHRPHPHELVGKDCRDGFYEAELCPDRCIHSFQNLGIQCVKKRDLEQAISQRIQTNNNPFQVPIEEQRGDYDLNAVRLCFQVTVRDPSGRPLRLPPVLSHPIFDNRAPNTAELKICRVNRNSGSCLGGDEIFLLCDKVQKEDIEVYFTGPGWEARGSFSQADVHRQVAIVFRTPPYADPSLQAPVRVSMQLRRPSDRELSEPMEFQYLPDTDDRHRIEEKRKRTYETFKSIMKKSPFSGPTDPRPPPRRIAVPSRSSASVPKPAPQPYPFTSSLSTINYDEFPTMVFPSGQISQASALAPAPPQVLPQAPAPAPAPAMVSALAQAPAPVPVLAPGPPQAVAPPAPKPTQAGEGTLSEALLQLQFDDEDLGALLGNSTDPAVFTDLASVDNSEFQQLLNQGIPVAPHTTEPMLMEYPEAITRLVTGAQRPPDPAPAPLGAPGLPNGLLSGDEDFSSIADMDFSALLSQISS

Take `C=C1C[C@@]23CC[C@H]4[C@@](C)(CCC[C@@]4(C)NC(=O)NCCCC)[C@@H]2CC[C@]1(O)C3`: the “fold change (FC)” value in [1] came out at 1.12; in [3], 0.33; in assay [5], 1.1; in assay [6], 0.78; in assay [8], 1.01; in assay [10], 1.01. Moreover, the “fold change (FC)” value in [11] stood at 0.89; in [12] it was 0.46; in [13], 0.23; in assay [16], 0.94; in assay [17] it was 0.97; in [18], 0.11. Further, the inhibition result in assay [2] is “inactive”. For the same compound, the result in assay [4] and in assay [7] was Active. The IC50 in assay [9] came out at 20.4 µM. Also, the inhibition result in assay [14] is “Dose-dependent effect”. Moreover, the result in assay [15] was inactive.
